Data reported in ChEMBL document CHEMBL4251733, “Manumycin A Is a Potent Inhibitor of Mammalian Thioredoxin Reductase-1 (TrxR-1)” (ACS Med Chem Lett, 2018).
Calls of active or inactive are those of the source. The calls are words filed in the database; no cut-off is given here.

How the values were obtained:
[1] = Drug metabolism assessed as selenocysteine reactivity at 20 uM incubated for 1 hr measured every 5 mins for 1 hr by sel-green probe based fluorescence assay; assay type: physicochemical
Outline: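 Reduced L-selenocysteine (20 μM) reacted with Sel-green probe (20 μM) with test compound at 20 μM; DMSO-only control.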

[2] = molecular target: T1, Thioredoxin reductase 1, cytoplasmic (Rattus norvegicus) (UniProt O89049); experiment: (§1) Inhibition of NADPH-reduced recombinant rat TrxR1 expressed in Escherichia coli harboring gor mutant assessed as suppression of insulin reduction using Trx as substrate pretreated for 30 mins followed by Trx addition for 30 mins and subsequent eosin-labelled bovine insulin addition measured every 5 mins for 1 hr by fluorescence assay
T1 sequence (whole entry): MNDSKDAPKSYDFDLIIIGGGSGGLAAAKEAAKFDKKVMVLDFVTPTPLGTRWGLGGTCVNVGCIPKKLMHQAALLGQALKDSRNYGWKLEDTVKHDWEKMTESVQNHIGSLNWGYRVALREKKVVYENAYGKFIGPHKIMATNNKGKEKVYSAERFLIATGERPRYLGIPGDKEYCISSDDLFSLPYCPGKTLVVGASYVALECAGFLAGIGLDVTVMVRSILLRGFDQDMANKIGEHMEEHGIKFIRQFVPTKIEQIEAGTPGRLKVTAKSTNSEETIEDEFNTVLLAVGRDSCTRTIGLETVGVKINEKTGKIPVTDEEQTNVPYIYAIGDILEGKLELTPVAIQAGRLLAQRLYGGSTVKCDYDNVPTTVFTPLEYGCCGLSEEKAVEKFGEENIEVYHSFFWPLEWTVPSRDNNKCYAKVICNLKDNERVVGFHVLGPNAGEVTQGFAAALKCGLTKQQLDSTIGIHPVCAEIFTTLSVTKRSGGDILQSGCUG

[3] = molecular target: T2, Thioredoxin reductase 1, cytoplasmic (Rattus norvegicus, UniProt O89049); experiment: as §1
[4] = molecular target: T2, Thioredoxin reductase 1, cytoplasmic; experiment: Inhibition of NADPH-reduced recombinant rat TrxR1 expressed in Escherichia coli harboring gor mutant assessed as suppression of DTNB reduction pretreated for 1 hr followed by DTNB addition measured every 5 mins for 1 hr
Outline: (§2)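 Rat recombinant TrxR-1 (5.6 nM), prereduced, with DTNB (2 mM) and compound 0–5000 nM. Compound was either preincubated 1 h with enzyme before substrate or added at the same time as DTNB. Read-out was initial rates of DTNB reduction relative to no-compound control, giving IC50 (± error).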

[5] = molecular target: T2, Thioredoxin reductase 1, cytoplasmic; experiment: Inhibition of NADPH-reduced recombinant rat TrxR1 expressed in Escherichia coli harboring gor mutant assessed as suppression of DTNB reduction incubated for 1 hr in presence of DTNB measured every 5 mins for 1 hr; outline: as §2
[6] = molecular target: T1, Thioredoxin reductase 1, cytoplasmic (Rattus norvegicus); experiment: Time-dependent inhibition of NADPH-reduced recombinant rat TrxR1 expressed in Escherichia coli harboring gor mutant assessed as suppression of DTNB reduction at 1 uM measured every 5 mins for 1 hr
[7] = molecular target: T1, Thioredoxin reductase 1, cytoplasmic (Rattus norvegicus); experiment: Irreversible inhibition of NADPH-reduced recombinant rat TrxR1 expressed in Escherichia coli harboring gor mutant assessed as suppression of DTNB reduction at 2 uM pretreated for 1 hr followed by NADPH addition for 30 mins and subsequent DTNB addition measured every 5 mins for 1 hr
[8] = molecular target: T1, Thioredoxin reductase 1, cytoplasmic (Rattus norvegicus); experiment: Inhibition of oxidized recombinant rat TrxR1 expressed in Escherichia coli harboring gor mutant assessed as suppression of DTNB reduction at 2 uM pretreated for 30 mins followed by NADPH addition for 30 mins and subsequent DTNB addition measured every 5 mins for 1 hr
[9] = molecular target: T1, Thioredoxin reductase 1, cytoplasmic (Rattus norvegicus); experiment: Induction of recombinant rat TrxR1 NADPH oxidase activity expressed in Escherichia coli harboring gor mutant assessed as superoxide generation by measuring cytochrome C reduction at 62.5 uM measured in presence of SOD
Outline: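 TrxR-1 (100 nM) incubated with compound (62.5 μM), with and without SOD (6 units/well); reduction of cytochrome C (100 μM) followed over time; DMSO-only control.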

[10] = molecular target: T1, Thioredoxin reductase 1, cytoplasmic (Rattus norvegicus); experiment: Inhibition of NADPH-reduced recombinant rat TrxR1 expressed in Escherichia coli harboring gor mutant assessed as suppression of DTNB reduction at 5 uM pretreated for 1 hr followed by DTNB addition measured every 5 mins for 1 hr; outline: as §2
[11] = molecular target: T1, Thioredoxin reductase 1, cytoplasmic (Rattus norvegicus); experiment: Inhibition of NADPH-reduced recombinant rat TrxR1 expressed in Escherichia coli harboring gor mutant assessed as suppression of DTNB reduction at 5 uM incubated for 1 hr in presence of DTNB measured every 5 mins for 1 hr; outline: as §2

Row | Drug metabolism [1] | inhibition [2] | IC50 [3] | IC50 [4] | IC50 [5] | TDI [6] | inhibition [7] | inhibition [8] | Activity [9] | inhibition [10] | inhibition [11] | Structure (SMILES)
1 | Metabolite_Notdetected | – | – | – | – | – | – | – | – | – | – | CCCCC(C)/C=C(C)/C=C(\C)C(=O)Nc1cc(/C=C/C=C/C=C/C(=O)NC2=C(O)CCC2=O)c(O)cc1O (configuration not stated)
2 | Metabolite_Detected | Dose-dependent effect | 572 nM | 272 nM | 1590 nM | Active | Active | inactive | inactive | Active | Active | CCCC[C@@H](C)/C=C(C)/C=C(\C)C(=O)NC1=C[C@@](O)(/C=C/C=C/C=C/C(=O)NC2=C(O)CCC2=O)[C@@H]2O[C@@H]2C1=O [MANUMYCIN A]
